The values below come from ChEMBL document CHEMBL1121913, “Inactivation of liver alcohol dehydrogenases and inhibition of ethanol metabolism by ambivalent active-site-directed reagents” (J Med Chem, 1981).

The target in data set [1] is T1, Alcohol dehydrogenase (Equus caballus) (UniProt P00327+P00328). In words: The compound was tested for the ability to inactivate horse liver alcohol dehydrogenase in the presence of 1 mM NAD+k.
Data set [2] deals with T2, Alcohol dehydrogenase (Homo sapiens) (UniProt P07327+P08319+P00325+P00326+P40394+P11766+P28332). As to the kind of experiment: The compound was tested for the ability to inactivate human liver alcohol dehydrogenase in the absence of NAD+K. The method, boiled down:
(§1)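 Human liver ADH, purified on carboxymethyl- and DEAE-cellulose plus (NH₄)₂SO₄ (60%) with 5% ethanol throughout, ethanol dialysed out. Inactivation at 25 °C in 0.1 M Na₂P₂O₇, pH 8, enzyme about 0.2 mg/mL, 0.2 mM reagent; NAD⁺ added 1 min before reagent where used. Apparent second-order constant calculated assuming first order in reagent.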

In data set [3] the target is T2, Alcohol dehydrogenase (Homo sapiens). As to the kind of experiment: The compound was tested for the ability to inactivate human liver alcohol dehydrogenase in the presence of 1 mM NAD+k. The method, boiled down:
as §1

The nature of data set [4]: The compound was tested for the ability to inactivate mouse liver alcohol dehydrogenase in the absence of NAD+K. In outline:
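Mouse liver ADH, fourfold purified ((NH₄)₂SO₄ 45–65% cut, DEAE-cellulose), incubated at about 0.2 mg/mL with 0.2 mM reagent in 0.1 M Na₂P₂O₇ pH 8, 25 °C; coenzyme, when present, added 1 min before inactivator. Apparent second-order rate constant derived assuming reaction first order in reagent.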

Data set [5] in a line: The compound was tested for the ability to inactivate rat liver alcohol dehydrogenase in the absence of NAD+K. In outline:
(§2)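 Rat liver enzyme purified 15-fold ((NH₄)₂SO₄ 35–75%, DEAE-cellulose). Inactivation with 0.2 mM reagent, 0.1 M pyrophosphate buffer pH 8, 25 °C, enzyme near 0.2 mg/mL; NAD⁺ preincubated 1 min with enzyme before reagent addition. Apparent second-order constants computed on assumption of first-order dependence on reagent.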

Data set [6] can be described thus: The compound was tested for the ability to inactivate rat liver alcohol dehydrogenase in the presence of 1 mM NAD+K. The method, boiled down: as §2
The target of data set [7] is T1, Alcohol dehydrogenase (Equus caballus). In words: The compound was tested for the ability to inactivate horse liver alcohol dehydrogenase in the absence of NAD+k.
The target is the same in data set [8]. As to the kind of experiment: The compound was tested for the ability to inactivate horse liver alcohol dehydrogenase in the presence of 1 mM NAD+K.
The target is the same in data set [9]. In words: The compound was tested for the ability to inactivate horse liver alcohol dehydrogenase in the presence of 0.2 mM NAD+K.
Data set [10] in a line: Percent inhibition of Alcohol dehydrogenase activity in mice liver at dose 0.13 mmol/kg. The class given is tissue-based. The method, boiled down: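 Male Swiss-Webster mice (20–25 g), fed, given one ip dose of reagent suspended in sterile 0.9% saline, then ethanol 3 g/kg ip (40% w/v in saline) 22–24 h later. Liver removed once blood ethanol approached zero, chilled, homogenized, clarified by centrifugation. ADH activity taken as initial-velocity difference, ethanol/NAD⁺ assay minus same assay with 10 mM pyrazole, per mg protein. Four or five mice per group.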

A short description of data set [11]: Percent inhibition of rate of ethanol metabolism in mice at dose 0.13 mmol/kg. The settings on record: in the assay text read “0.48 mmol/kg” for “0.13 mmol/kg”. In outline:
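Mice (male Swiss-Webster, fed) dosed ip with reagent in saline 22–24 h before ethanol 3 g/kg ip. Tail-vein blood (5 µL) deproteinized with Ba(OH)₂/ZnSO₄, 1-propanol internal standard, analyzed by GC with flame-ionization detection. Elimination slope fitted excluding absorption (1–2 h), multiplied by r (dose / theoretical zero-time blood level) to give metabolic rate. Four or five mice per group.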

A short description of data set [12]: Percent inhibition of Alcohol dehydrogenase activity in rat liver at dose 0.13 mmol/kg. It is filed as tissue-based. In outline: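 Fed male Sprague-Dawley rats (160–200 g) received a single ip saline-suspended reagent dose, then ethanol 2 g/kg ip (40% w/v in saline) 22–24 h afterwards. Liver excised when blood ethanol neared zero, homogenized on ice, centrifuged. Activity = initial rate with ethanol and NAD⁺ minus rate in control assay containing 10 mM pyrazole, expressed per mg protein. Two rats per experiment.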

Data set [13] concerns Mus musculus. In words: Percent inhibition of recovery of rotarod performance in mice at dose 0.13 mmol/kg. It is filed as functional. The method, boiled down:
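Mice trained to hang on a 2-cm rod rotating at 7 rpm, two 15-min periods. Reagent given ip 22 h before ethanol 3 g/kg; five mice per dose, five vehicle controls. Impairment = 100(15 − minutes on rod)/15, probit-transformed; t1/2 for regaining 50% performance by regression. Inhibition = [t1/2(treated) − t1/2(control)]/t1/2(treated).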
(In general: Falling from the rotarod earlier than controls is read as motor impairment.)

Data set [14] can be described thus: Toxic effect in mice. It is filed as toxicity, organism-based. Conditions: mouse, in vivo. The method, boiled down:
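Male Swiss-Webster mice (20–25 g); single i.p. dose of compound suspended in sterile 0.9% saline. Acute lethality scored over 24 h; LD₅₀ with limits at p ≤ 0.05 from three doses on 15 mice.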

The nature of data set [15]: Toxic effect in rats. Conditions: rat, in vivo. It is filed as toxicity, organism-based. The method, boiled down:
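Male Sprague-Dawley rats (160–200 g), two per dose; single i.p. dose of compound suspended in sterile 0.9% saline. Acute lethality scored over 24 h after dosing.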

Data set [16] deals with Rattus norvegicus. In words: Percent inhibition of rate of ethanol metabolism in rats at dose 0.13 mmol/kg. The class given is functional. In outline:
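Rats (male Sprague-Dawley, fed) pretreated ip with reagent suspended in saline 22–24 h before ethanol 2 g/kg ip. Serial 5 µL tail-vein samples, Ba(OH)₂/ZnSO₄ deproteinization with 1-propanol internal standard, GC-FID. Metabolic rate = blood-ethanol decline slope × ratio of dose to extrapolated zero-time blood level. Two rats per experiment.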

Each structure is given as a SMILES string.

Consider `O=C(O)CCCCCCCNC(=O)CBr`, for which the Rate constant in data set [1] was 0.12 M⁻¹ s⁻¹; in [2], 0.112 M⁻¹ s⁻¹; in data set [3], 0.833 M⁻¹ s⁻¹; in data set [4] it was 0.0817 M⁻¹ s⁻¹; in [5] it was 0.2 M⁻¹ s⁻¹; in data set [6] it was 0.0667 M⁻¹ s⁻¹. The compound also returned a Rate constant in data set [7] of 0.105 M⁻¹ s⁻¹.
Turning to `CS(=O)(=O)OCC(=O)Nc1ccc(CCCC(N)=O)cc1`, the Rate constant is 0.4 M⁻¹ s⁻¹ in [8] and 0.217 M⁻¹ s⁻¹ in [9]. Moreover, the values for the inhibition in data set [10], in data set [11] and in data set [12] were 38%, 43% and 35%, respectively. In addition, the inhibition in vivo at 130 µmol/kg in data set [13] came out at 70%; in data set [16] it was 15%. Moreover, the 50% lethal dose (LD50) in [14] and in data set [15] was over 480 µmol/kg in each case.
In the case of `O=C(O)CCCCCCCCCCNC(=O)CBr`, the Rate constant in [1] worked out at 0.05 M⁻¹ s⁻¹; in [2], 3.83 M⁻¹ s⁻¹; in data set [3] it was 23.3 M⁻¹ s⁻¹; in data set [4], 0.147 M⁻¹ s⁻¹; in data set [5], 0.152 M⁻¹ s⁻¹; in [6] it was 0.0667 M⁻¹ s⁻¹. Besides, the Rate constant in data set [7] worked out at 0.717 M⁻¹ s⁻¹.
For `O=C(O)CCCCCCNC(=O)CBr`, the Rate constant in [1] worked out at 0.00833 M⁻¹ s⁻¹; in [2], 0.112 M⁻¹ s⁻¹; in [3], 0.138 M⁻¹ s⁻¹; in data set [4], 0.127 M⁻¹ s⁻¹; in data set [5] it was 0.183 M⁻¹ s⁻¹; in data set [6], 0.0133 M⁻¹ s⁻¹. Also, the Rate constant in [7] worked out at 0.0983 M⁻¹ s⁻¹.
On to `O=C(O)CCCCCCCCNC(=O)CBr`, for which the Rate constant in [1] was 0.0817 M⁻¹ s⁻¹; in data set [2], 0.383 M⁻¹ s⁻¹; in data set [3], 4 M⁻¹ s⁻¹; in data set [4] it was 0.0817 M⁻¹ s⁻¹; in data set [5] it was 0.2 M⁻¹ s⁻¹; in data set [6], 0.2 M⁻¹ s⁻¹. This compound also displayed a Rate constant in [7] of 0.167 M⁻¹ s⁻¹.
As for `O=C(O)CCCCCCCCCCCNC(=O)CBr`, the Rate constant in [1] was 0.0533 M⁻¹ s⁻¹; in [2] it was 2.33 M⁻¹ s⁻¹; in [3], 5.33 M⁻¹ s⁻¹; in [4] it was 0.717 M⁻¹ s⁻¹; in data set [5], 0.317 M⁻¹ s⁻¹; in data set [6] it was 0.0167 M⁻¹ s⁻¹. The Rate constant in [7] stood at 2 M⁻¹ s⁻¹.
Consider `NC(=O)CCCc1ccc(NC(=O)CCl)cc1`, for which the Rate constant in [8] was determined as 0.0417 M⁻¹ s⁻¹; in [9], 0.0267 M⁻¹ s⁻¹.

In general, inhibition refers to the change of the read-out against control, counted positive when it falls. As usually defined, the inhibition in vivo is the relative decrease from the control value, in per cent. Usually LD50 stands for the dose at which mortality reaches 50%. Read a high LD50 as lower toxicity.
